Experimental data collected from several papers.
Target: High affinity nerve growth factor receptor (NTRK1, Homo sapiens, UniProt P04629)

C1=C/COCc2cc(ccc2OCCN2CCCC2)Nc2nccc(n2)-c2cccc(c2)COC/1  remaining binding (binding; 0.1 µM): 10%
CO[C@@H]1[C@H](N(C)C(=O)c2ccccc2)C[C@H]2O[C@]1(C)n1c3ccccc3c3c4c(c5c6ccccc6n2c5c31)C(=O)NC4  inhibition (enzyme activity, inhibitor; 1 µM): 98%
CCCCC(=O)Nc1ccc(-c2ccc3ncn(CCC)c(=O)c3c2)cn1  remaining binding (binding, competition with immobilised ligand; 0.5 µM): 99%
C=CC(=O)N1CCC([C@@H]2CCNc3c(C(N)=O)c(-c4ccc(Oc5ccccc5)cc4)nn32)CC1  inhibition (cell-free assay; 1 µM): 47%
COc1ccc2[nH]c3c4[nH]c5ccc(OC)cc5c4c4c(c3c2c1)C(=O)NC4=O  remaining binding (binding, competition with immobilised ligand; 1 µM): 40%
COc1ccc2oc(-c3ccc4nc(N)oc4c3)c/c(=N\c3ccccc3NC(=O)CCN)c2c1  remaining binding (binding; 1 µM): 88%
CN(C)C(=O)c1cc2cnc(Nc3ccc(-c4ccc5c(=O)cc(N6CCOCC6)oc5c4)cc3)nc2n1C1CCCC1  remaining binding (binding, competition with immobilised ligand; 1 µM): 3.7%
N#Cc1ccc(NC(=O)Nc2ccccc2)cc1  remaining binding (cell-free assay, competition with immobilised ligand; 25 µM): 55%
C[C@H]1CC[C@H](n2c3cnccc3c3cnc(Nc4ccc5c(n4)CCN(C(=O)CO)C5)nc32)CC1  remaining binding (cell-free assay, competition with immobilised ligand; 1 µM): 18%
